FID counter – counter-screen for HCV NS3 helicase inhibitors: DNA intercalator displacement. DNA fluorescent intercalator displacement, fluorescence. inhibition, % at 7.9 µM. 290,000 tested, 0.17% active. AID 1845; in the data active = inhibition above about 37%;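 note: higher means more ethidium bromide displaced from hairpin DNA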
GPR7 antag – blocks human GPR7 receptor signaling | AID 1861 | P48145 | inhibition, % at 4.4 µM | 290,000 tested, 1.1% active | GPR7-expressing cells, fluorescence antagonist assay; in the data active = inhibition above about 16%, passing the limit was not always enough;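 note: cells stimulated with the agonist NPW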
NS3 helicase inh – blocks Hepatitis C virus NS3 helicase unwinding. inhibition, % at 10.9 µM. NS3 helicase DNA unwinding, Cy5 molecular beacon fluorescence. 290,000 tested, 0.56% active;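 active = inhibition above the mean of all tested compounds plus 3 SD, set per campaign, cut at about 35% in these data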
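System: Hepatitis C virus NS3 helicase domain fragment enzyme | Reagent: Annealed dual-labelled DNA beacon duplex, ATP-started | Compound dosing: 10.9 µM single point, 0.8% DMSO | Incubation: 1 h reaction at 25 °C, ATP-initiated | Technique: Cy5 fluorescence | Evaluation: Percent inhibition from t60/t0 fluorescence ratio | Benchmarks: Low DMSO, high thioflavine S at 110 µM | Replication: Singlicate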
HCV core dimer – HCV core protein dimerization inhibition. TR-FRET GST/Flag-core106 dimerization, 1536-well. inhibition, % at 5 µM. 300,000 tested, 0.33% active;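 active = inhibition above the mean of all tested compounds plus 3 SD, set per screening campaign, cut at about 45% in these data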
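Assay system: Tagged HCV core106 pair (GST and Flag) | Buffer or medium: KF-containing HEPES buffer, pH 7.45, DTT, CHAPS, BSA | Also added: Eu donor and XL665 acceptor anti-tag antibodies | Dosing: One concentration, 5 µM, in 0.5% DMSO | Timing: 4 h at 22.5 °C | Technique: TR-FRET 671 and 617 nm emission | Repeats: Singlicate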
DAGLB inh – blocks human DAGLB lipase activity; Q8NCG7; HEK293T DAGLB membrane lysate, EnzChek fluorogenic substrate; inhibition, % at 5.17 µM; 340,000 tested, 0.059% active; AID 504411; in the data active = inhibition above about 34%
GRK2 inh – blocks RNA aptamer binding to human GRK2; bead flow cytometry, FAM-aptamer displacement from GRK2; P25098; 330,000 tested, 0.59% active; inhibition of aptamer binding, % at 10 µM;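 active = inhibition of aptamer binding above 40%, roughly 3 SD of noise, on plates passing a quality check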;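 note: median bead fluorescence of bound FAM aptamer so fluorescent compounds give negative values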
Target sequence (P25098 whole entry, looked up): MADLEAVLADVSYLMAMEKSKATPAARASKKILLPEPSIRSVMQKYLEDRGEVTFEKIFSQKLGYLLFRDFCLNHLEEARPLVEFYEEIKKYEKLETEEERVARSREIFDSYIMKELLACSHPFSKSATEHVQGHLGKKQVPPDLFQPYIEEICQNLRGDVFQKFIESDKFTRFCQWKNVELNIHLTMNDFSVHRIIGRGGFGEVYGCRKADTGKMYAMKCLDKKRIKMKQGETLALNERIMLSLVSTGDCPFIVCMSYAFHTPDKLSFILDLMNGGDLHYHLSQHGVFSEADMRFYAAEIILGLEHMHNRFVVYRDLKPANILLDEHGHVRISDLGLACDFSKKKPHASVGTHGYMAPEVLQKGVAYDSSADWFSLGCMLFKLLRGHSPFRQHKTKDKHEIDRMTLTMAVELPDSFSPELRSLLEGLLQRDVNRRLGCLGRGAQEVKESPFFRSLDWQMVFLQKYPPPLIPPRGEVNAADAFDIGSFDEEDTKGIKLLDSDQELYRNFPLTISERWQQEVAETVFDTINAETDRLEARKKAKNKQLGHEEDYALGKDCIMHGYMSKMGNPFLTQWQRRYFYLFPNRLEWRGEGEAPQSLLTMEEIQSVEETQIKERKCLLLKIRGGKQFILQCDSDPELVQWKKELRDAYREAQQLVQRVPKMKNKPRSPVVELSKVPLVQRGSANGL
GRK2 inh confirm – human GRK2 inhibition confirmation, cherry pick 1; shares compounds with GRK2 inh; 2,000 tested, 4% active; AID 504451; aptamer displacement, % at 10 µM; bead-bound GRK2, FAM-aptamer displacement, flow cytometry;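 active = aptamer displacement above 40%, near three times the noise of non-fluorescent compounds, on plates passing quality checks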;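 note: negative values mostly reflect intrinsic compound fluorescence rather than true enhancement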
Aptamer quench SP – quenches fluorescent RNA aptamer, GRK2 hit artifact | shares compounds with GRK2 inh | fluorescence response (% of DMSO), % at 10 µM | 2,000 tested, under 10 active | Carboxyfluorescein RNA aptamer on beads, flow cytometry quenching; hits give low values;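 active = compounds that quench the bead-bound fluorescent RNA probe, cutting fluorescence to under half of the solvent control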;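 note: counterscreen run without GRK2 so only probe quenching by compound is measured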
GRK2 CP2 – human GRK2 inhibition confirmation, cherry pick 2; shares compounds with GRK2 inh; bead-bound GRK2, FAM-aptamer displacement, flow cytometry; inhibition of aptamer binding, % at 10 µM; 360 tested, under 10 active;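 active = inhibition of aptamer binding above 40%, about triple the noise seen with nonglowing compounds, on plates passing quality control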;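 note: negative values mostly come from compounds that fluoresce themselves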
FAM quench CP2 – counter-screen for GRK2 binding hits: quenchers of fluorescent RNA aptamer | shares compounds with GRK2 inh | carboxyfluorescein RNA aptamer beads, flow cytometry quenching; hits give low values | fluorescence response vs DMSO, % at 10 µM | 360 tested, under 10 active | AID 588494;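 active = response vs DMSO under 50%, meaning signal dropped by over half, treated as fluorescence quencher; inconclusive = no clear call, values can overlap the other calls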;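 note: labelled aptamer on streptavidin beads without GRK2 as a quench counter-screen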
Large screens that a line does not name were inactive (follow-up assays come after a bar, where shown). An excerpt weighted towards active compounds, which were near 2.2% of everything screened.

Cc1c(C(=O)N2CCCCC2CCN2CCCC2=O)oc2c(F)cccc12 (centres undefined)	none
CCC(C(=O)NCC1CCCO1)N(Cc1ccc(F)cc1)C(=O)CNS(=O)(=O)c1ccccc1 (centres undefined)	GRK2 inh 78.0 | GRK2 inh confirm inactive | Aptamer quench SP inactive
O=C(CCS(=O)(=O)c1ccccc1)Nc1ccccn1	GRK2 inh 76 | GRK2 inh confirm inactive | Aptamer quench SP inactive
O=C(Nc1ccc2c(c1)OCO2)c1ccc2c(c1)OCO2	none
C=C[C@H]1[C@H](OC2OC(CO)C(O)C(O)C2O)OC=C(C(=O)OC)[C@H]1C[C@H]1CC(=O)C[C@H](CC(=O)CCc2ccc(O)cc2)O1 (some centres undefined)	GRK2 inh 97 (no result: FID counter, GPR7 antag, NS3 helicase inh, DAGLB inh) | GRK2 inh confirm inactive | Aptamer quench SP inactive
Cc1ccnc(NC(=O)COC(=O)c2ccc(F)cc2F)n1	none | GRK2 inh confirm inactive | Aptamer quench SP inactive
NC(=O)CSc1cn(CCNC(=O)c2cccs2)c2ccccc12	none (no result: FID counter, GPR7 antag, NS3 helicase inh) | GRK2 CP2 inactive | FAM quench CP2 inactive
CCOc1ccc(S(=O)(=O)N2CCC(C(=O)NCc3ccco3)CC2)cc1	none
COc1ccc2c(c1)c(=O)oc1cc(OCC(=O)N3CCC(C)CC3)ccc12	GRK2 inh 47.0 | GRK2 inh confirm inactive | Aptamer quench SP inactive
CCOC(=O)C1=C(C)Nc2nc(SCc3cccnc3)nn2C1c1ccc(OC)cc1 (centres undefined)	GRK2 inh 55 | GRK2 inh confirm inactive | Aptamer quench SP inactive
CCCCc1nc2cc(C(=O)N3CCN(c4nc(C)cnc4C)CC3)ccc2o1	none
CC(=O)N1c2ccc(S(=O)(=O)NCCC(=O)NCCc3cccc(C)c3)cc2CC1C (centres undefined)	GRK2 inh 77.0 | GRK2 inh confirm inactive | Aptamer quench SP inactive
O=C(c1ccc(-c2ccccc2)c(F)c1)C1CCCN(CCCn2cccn2)C1 (centres undefined)	none | GRK2 inh confirm inactive | Aptamer quench SP inactive
COc1ccccc1N1CCN(C(=O)C(C)CS(=O)(=O)c2ccc3c(c2)NC(=O)CS3)CC1 (centres undefined)	GRK2 inh 54 | GRK2 CP2 inactive | FAM quench CP2 inactive
CCOc1ccc(S(=O)(=O)NCC(=O)NC2CCCCC2)cc1	none (no result: FID counter, GPR7 antag, NS3 helicase inh, HCV core dimer)
CN(CCc1ccccc1)C(=O)c1ccc(NC(=O)Cc2ccc(NC(=O)C3CCN(C(=O)CCc4ccccc4)CC3)cc2)cc1	none (no result: FID counter, GPR7 antag, NS3 helicase inh, HCV core dimer, GRK2 inh)
O=C(CN(C(=O)CNS(=O)(=O)c1ccccc1)c1ccc(F)cc1)NCc1ccco1	none
COc1ccc(CN(C)C(=O)c2cccc(S(=O)(=O)N3CCCc4ccccc43)c2)c(OC)c1OC	none (no result: FID counter, GPR7 antag, NS3 helicase inh, HCV core dimer, GRK2 inh) | GRK2 inh confirm inactive | Aptamer quench SP inactive
COc1ccc(/C=C2\SC(=O)N(CC(=O)Nc3cccnc3)C2=O)cc1OC	none
COc1ccc(OC)c(NC(=O)c2cccc(N3C(=O)C4C5CCC(C5)C4C3=O)c2)c1 (centres undefined)	none
O=Cc1ccc(N2N=C(c3ccccc3)CC2c2ccccc2)cc1 (centres undefined)	GRK2 inh 46.0 | GRK2 inh confirm inactive | Aptamer quench SP inactive
COc1ccc(N2C(=O)CC(Sc3ccccc3C(=O)O)C2=O)c([N+](=O)[O-])c1 (centres undefined)	none
COc1cccc(C(NC(C)=O)c2ccc3cccnc3c2O)c1 (centres undefined)	GRK2 inh 80.0 | GRK2 inh confirm inactive | Aptamer quench SP inactive
CC(C)(C)NC(=O)COC(=O)CCC(=O)c1ccc(F)cc1	GRK2 inh 99.0 | GRK2 inh confirm inactive | Aptamer quench SP inactive
c1coc(CNc2c3c(nc4ccccc24)CCC3)c1	none | GRK2 CP2 inactive | FAM quench CP2 inactive
Cc1ccc(OCC(O)Cn2c(=N)n(CCN3CCOCC3)c3ccccc32)cc1 (centres undefined)	none
O=C1/C(=C\c2ccc(-c3ccccc3Cl)o2)SC(=S)N1CC1CCCO1 (centres undefined)	GRK2 inh 51 | GRK2 inh confirm inactive | Aptamer quench SP inactive
COc1cc(-c2cc(C(=O)Nc3ccccc3N3CCOCC3)c3ccccc3n2)cc(OC)c1OC	none
CCOC(=O)c1cnc(SC2CC(=O)N(c3ccc(OC)c(OC)c3)C2=O)nc1N (centres undefined)	GRK2 inh 45.0 | GRK2 inh confirm inactive | Aptamer quench SP inactive
CC(CCC(=O)NN)C1CCC2C3CCC4CC(O)CCC4(C)C3CCC12C (centres undefined)	none (no result: FID counter, GPR7 antag, NS3 helicase inh, HCV core dimer, GRK2 inh)
COCCN(C(=O)COC(=O)CCC1CCCCC1)c1c(N)n(Cc2ccccc2)c(=O)[nH]c1=O	none (no result: FID counter, GPR7 antag, NS3 helicase inh, HCV core dimer, GRK2 inh)
CCn1cnc2cc(NCc3ccc(Br)cc3)ccc21	GRK2 inh 44 (no result: DAGLB inh) | GRK2 inh confirm inactive | Aptamer quench SP inactive
COCCN(CCOC)C(=O)c1ccc(CSc2nc3ccccc3s2)cc1	none
O=C(Nc1ccc(Nc2ccccc2)cc1)c1ccccc1	GRK2 inh 100 (no result: FID counter, GPR7 antag, NS3 helicase inh, DAGLB inh) | GRK2 inh confirm inactive | Aptamer quench SP inactive
O=C(O)CC/C(=N/NC(=O)CNC(=O)c1ccc2c(c1)OCCO2)c1ccccc1	none | GRK2 inh confirm inactive | Aptamer quench SP inactive
C=CCOc1cccc(C2C(C(=O)c3cc4ccccc4o3)=C(O)C(=O)N2c2cc(C)on2)c1 (centres undefined)	none
CC(OC(=O)CNC(=O)c1sc2ccccc2c1Cl)c1ccccc1 (centres undefined)	none (no result: FID counter, GPR7 antag, NS3 helicase inh, HCV core dimer)
COc1ccc(-c2cc(=O)oc3cc(OCC(=O)N4C[C@H]5C[C@@H](C4)c4cccc(=O)n4C5)ccc23)cc1	none
CNC(=O)c1ccsc1NC(=O)CS(=O)(=O)c1ccccc1	none (no result: FID counter, GPR7 antag, NS3 helicase inh) | GRK2 CP2 inactive | FAM quench CP2 inactive
O=C1C2CC=CCC2C(=O)N1Cc1ccccc1Cl (centres undefined)	GRK2 inh 42 | GRK2 CP2 inactive | FAM quench CP2 inactive
Nc1nc(-c2ccc(Cl)cc2)nn1C(=O)c1ccco1	none
Cc1ccc2c(c1)[C@@H]1CN(C)CC[C@@H]1N2S(=O)(=O)c1ccc(F)cc1	none
Cc1c(/C=C2\SC(=Nc3cccc(C(=O)O)c3)NC2=O)c2ccccc2n1C	GRK2 inh 64 | GRK2 inh confirm inactive | Aptamer quench SP inactive
N#Cc1ccc(/C=C/C(=O)c2cccnc2)cc1	none
COC(=O)c1ccc(CNC(=O)C23CC4CC(CC(C4)C2)C3)cc1	none
COC(=O)\C(C(C)=O)=C(/C=C/C=C/C=C/N(C)C)N(C)C	GRK2 inh 71 | GRK2 inh confirm inactive | Aptamer quench SP inactive

Screening data deposited in PubChem by several laboratories.
